Results: ChEMBL document CHEMBL1142148, “Antibiotic susceptibility profile of bifidobacteria as affected by oxgall, acid, and hydrogen peroxide stress” (2007)
≈ marks a conversion by molar mass, not a printed value.

Legend:
Bifidobacterium breve [1] = experiment: Antimicrobial activity against 90 mins oxgall-stressed Bifidobacterium breve ATCC 15700 after 18 hrs; format: functional
How it was run: (§1)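 Cells pelleted from mid-log MRS culture and resuspended in MRS (initial pH 6.5) with 0.3% (wt/vol) oxgall for 90 min anaerobically at 37°C. They were then regrown in MRS pH 6.5 for 24 h (footnote: 18 h) anaerobically and tested for MIC by the same broth microdilution assay. Median of four repetitions.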

Bifidobacterium longum [2] = experiment: Antimicrobial activity against Bifidobacterium longum P/N 601377; format: functional
How it was run: (§2)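 Broth microdilution in MRS plus 0.05% L-cysteine-HCl. Mid-log culture adjusted to OD650 0.1, giving about 2.5 × 10^4 to 5.0 × 10^4 CFU/well, then added to twofold serial dilutions of agent. Plates incubated anaerobically at 37°C for 18 h and read at OD650. MIC is the lowest concentration matching the uninoculated blank OD, taken as the median of four repeats.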

Bifidobacterium bifidum [3] = experiment: Antimicrobial activity against 90 mins hydrogen peroxide-stressed Bifidobacterium bifidum BB12 after 18 hrs; format: functional
How it was run: (§3)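 Stress applied for 90 min at 37°C under anaerobic conditions, using MRS (initial pH 6.5) containing H2O2 at each strain's own inhibitory concentration. The H2O2 level was set beforehand by microplate tolerance testing. Challenged cells were regrown in MRS for 24 h (footnote: 18 h) before MIC testing by broth microdilution. Median of four repetitions.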

Bifidobacterium breve [4] = experiment: Antimicrobial activity against 60 min 1 M HCl-stressed Bifidobacterium breve ATCC 15700 after 18 hrs; format: functional
How it was run: (§4)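 Mid-log MRS culture pelleted and resuspended in MRS broth brought to pH 2.0 with 1 M HCl, held anaerobically at 37°C for 60 min, then subcultured in MRS (pH 6.5) for 24 h anaerobically before MIC testing by broth microdilution (as for unstressed cells). Table footnote gives 18 h anaerobic regrowth after the stress. MIC is the median of four repetitions.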

Bifidobacterium bifidum [5] = experiment: Antimicrobial activity against 60 min 1 M HCl-stressed Bifidobacterium bifidum R0071 after 18 hrs; format: functional; how it was run: as §4
Bifidobacterium bifidum [6] = experiment: Antimicrobial activity against 90 mins oxgall-stressed Bifidobacterium bifidum R0071 after 18 hrs; format: functional; how it was run: as §1
Bifidobacterium bifidum [7] = experiment: Antimicrobial activity against Bifidobacterium bifidum ATCC 15696; format: functional; how it was run: as §2
Bifidobacterium bifidum [8] = experiment: Antimicrobial activity against Bifidobacterium bifidum BB12; format: functional; how it was run: as §2
Bifidobacterium animalis [9] = experiment: Antimicrobial activity against 90 mins hydrogen peroxide-stressed Bifidobacterium animalis ATCC 27536 after 18 hrs; format: functional; how it was run: as §3
Bifidobacterium longum [10] = experiment: Antimicrobial activity against Bifidobacterium longum ATCC 15707; format: functional; how it was run: as §2
Bifidobacterium longum [11] = experiment: Antimicrobial activity against 90 mins hydrogen peroxide-stressed Bifidobacterium longum ATCC 15708 after 18 hrs; format: functional; how it was run: as §3
Bifidobacterium longum [12] = experiment: Antimicrobial activity against 90 mins hydrogen peroxide-stressed Bifidobacterium longum P/N 601377 after 18 hrs; format: functional; how it was run: as §3
[13] = test system: Bifidobacterium pseudolongum; experiment: Antimicrobial activity against Bifidobacterium pseudolongum ATCC 25562; format: functional; how it was run: as §2
Bifidobacterium bifidum [14] = experiment: Antimicrobial activity against 60 min 1 M HCl-stressed Bifidobacterium bifidum BB12 after 18 hrs; format: functional; how it was run: as §4
Bifidobacterium breve [15] = experiment: Antimicrobial activity against 60 min 1 M HCl-stressed Bifidobacterium breve R0070 after 18 hrs; format: functional; how it was run: as §4
Bifidobacterium breve [16] = experiment: Antimicrobial activity against Bifidobacterium breve R0070; format: functional; how it was run: as §2
Bifidobacterium breve [17] = experiment: Antimicrobial activity against 90 mins oxgall-stressed Bifidobacterium breve R0070 after 18 hrs; format: functional; how it was run: as §1
Bifidobacterium bifidum [18] = experiment: Antimicrobial activity against Bifidobacterium bifidum R0071; format: functional; how it was run: as §2
Bifidobacterium longum [19] = experiment: Antimicrobial activity against Bifidobacterium longum ATCC 15708; format: functional; how it was run: as §2
Bifidobacterium bifidum [20] = experiment: Antimicrobial activity against 90 mins hydrogen peroxide-stressed Bifidobacterium bifidum R0071 after 18 hrs; format: functional; how it was run: as §3
Bifidobacterium longum [21] = experiment: Antimicrobial activity against 60 min 1 M HCl-stressed Bifidobacterium longum ATCC 15707 after 18 hrs; format: functional; how it was run: as §4
Bifidobacterium bifidum [22] = experiment: Antimicrobial activity against 90 mins oxgall-stressed Bifidobacterium bifidum BB12 after 18 hrs; format: functional; how it was run: as §1
Bifidobacterium breve [23] = experiment: Antimicrobial activity against 90 mins hydrogen peroxide-stressed Bifidobacterium breve R0070 after 18 hrs; format: functional; how it was run: as §3
Bifidobacterium breve [24] = experiment: Antimicrobial activity against 90 mins hydrogen peroxide-stressed Bifidobacterium breve ATCC 15700 after 18 hrs; format: functional; how it was run: as §3
[25] = test system: Bifidobacterium thermophilum; experiment: Antimicrobial activity against 60 min 1 M HCl-stressed Bifidobacterium thermophilum ATCC 25866 after 18 hrs; format: functional; how it was run: as §4
[26] = test system: Bifidobacterium thermophilum; experiment: Antimicrobial activity against 90 mins hydrogen peroxide-stressed Bifidobacterium thermophilum ATCC 25866 after 18 hrs; format: functional; how it was run: as §3
[27] = test system: Bifidobacterium thermophilum; experiment: Antimicrobial activity against Bifidobacterium thermophilum ATCC 25866; format: functional; how it was run: as §2
Bifidobacterium longum [28] = experiment: Antimicrobial activity against 60 min 1 M HCl-stressed Bifidobacterium longum P/N 601377 after 18 hrs; format: functional; how it was run: as §4
[29] = test system: Bifidobacterium thermophilum; experiment: Antimicrobial activity against 90 mins oxgall-stressed Bifidobacterium thermophilum ATCC 25866 after 18 hrs; format: functional; how it was run: as §1
[30] = Antimicrobial activity against 90 mins oxgall-stressed Bifidobacterium infantis ATCC 15697 after 18 hrs; format: functional, Bifidobacterium longum subsp. infantis; conditions: Bifidobacterium longum; how it was run: as §1
Bifidobacterium longum [31] = experiment: Antimicrobial activity against 90 mins hydrogen peroxide-stressed Bifidobacterium longum ATCC 15707 after 18 hrs; format: functional; how it was run: as §3
Bifidobacterium breve [32] = experiment: Antimicrobial activity against Bifidobacterium breve ATCC 15700; format: functional; how it was run: as §2
Bifidobacterium longum [33] = experiment: Antimicrobial activity against 90 mins oxgall-stressed Bifidobacterium longum ATCC 15707 after 18 hrs; format: functional; how it was run: as §1
Bifidobacterium animalis [34] = experiment: Antimicrobial activity against Bifidobacterium animalis ATCC 27536; format: functional; how it was run: as §2
Bifidobacterium longum [35] = experiment: Antimicrobial activity against 90 mins oxgall-stressed Bifidobacterium longum P/N 601377 after 18 hrs; format: functional; how it was run: as §1
Bifidobacterium longum [36] = experiment: Antimicrobial activity against 90 mins oxgall-stressed Bifidobacterium longum ATCC 15708 after 18 hrs; format: functional; how it was run: as §1
Bifidobacterium longum [37] = experiment: Antimicrobial activity against 90 mins oxgall-stressed Bifidobacterium longum R0175 after 18 hrs; format: functional; how it was run: as §1
Bifidobacterium bifidum [38] = experiment: Antimicrobial activity against 90 mins oxgall-stressed Bifidobacterium bifidum ATCC 15696 after 18 hrs; format: functional; how it was run: as §1
Bifidobacterium longum [39] = experiment: Antimicrobial activity against Bifidobacterium longum R0175; format: functional; how it was run: as §2
[40] = Antimicrobial activity against 60 min 1 M HCl-stressed Bifidobacterium infantis ATCC 15697 after 18 hrs; format: functional, Bifidobacterium longum subsp. infantis; conditions: Bifidobacterium longum; how it was run: as §4
[41] = test system: Bifidobacterium pseudolongum; experiment: Antimicrobial activity against 60 min 1 M HCl-stressed Bifidobacterium pseudolongum ATCC 25562 after 18 hrs; format: functional; how it was run: as §4
[42] = test system: Bifidobacterium pseudolongum; experiment: Antimicrobial activity against 90 mins oxgall-stressed Bifidobacterium pseudolongum ATCC 25562 after 18 hrs; format: functional; how it was run: as §1
Bifidobacterium animalis [43] = experiment: Antimicrobial activity against 90 mins oxgall-stressed Bifidobacterium animalis ATCC 27536 after 18 hrs; format: functional; how it was run: as §1
Bifidobacterium longum [44] = experiment: Antimicrobial activity against 60 min 1 M HCl-stressed Bifidobacterium longum R0175 after 18 hrs; format: functional; how it was run: as §4
Bifidobacterium longum [45] = experiment: Antimicrobial activity against 90 mins hydrogen peroxide-stressed Bifidobacterium longum R0175 after 18 hrs; format: functional; how it was run: as §3
[46] = Antimicrobial activity against Bifidobacterium infantis ATCC 15697; format: functional, Bifidobacterium longum subsp. infantis; conditions: Bifidobacterium longum; how it was run: as §2
Bifidobacterium animalis [47] = experiment: Antimicrobial activity against 60 min 1 M HCl-stressed Bifidobacterium animalis ATCC 27536 after 18 hrs; format: functional; how it was run: as §4

MIC (Bifidobacterium breve [1]): 250 µg/mL (≈ 430 µM) | MIC (Bifidobacterium longum [2]): 125 µg/mL (≈ 215 µM) | MIC (Bifidobacterium bifidum [3]): 250 µg/mL (≈ 430 µM) | MIC (Bifidobacterium breve [4]): 125 µg/mL (≈ 215 µM) | MIC (Bifidobacterium bifidum [5]): 250 µg/mL (≈ 430 µM) | MIC (Bifidobacterium bifidum [6]): 125 µg/mL (≈ 215 µM) | MIC (Bifidobacterium bifidum [7]): 250 µg/mL (≈ 430 µM) | MIC (Bifidobacterium bifidum [8]): 250 µg/mL (≈ 430 µM) | MIC (Bifidobacterium animalis [9]): 250 µg/mL (≈ 430 µM) | MIC (Bifidobacterium longum [10]): 250 µg/mL (≈ 430 µM) | MIC (Bifidobacterium longum [11]): 500 µg/mL (≈ 860 µM) | MIC (Bifidobacterium longum [12]): 125 µg/mL (≈ 215 µM) | MIC [13]: 250 µg/mL (≈ 430 µM) | MIC (Bifidobacterium bifidum [14]): 125 µg/mL (≈ 215 µM) | MIC (Bifidobacterium breve [15]): 125 µg/mL (≈ 215 µM) | MIC (Bifidobacterium breve [16]): 15.6 µg/mL (≈ 26.8 µM) | MIC (Bifidobacterium breve [17]): 125 µg/mL (≈ 215 µM) | MIC (Bifidobacterium bifidum [18]): 250 µg/mL (≈ 430 µM) | MIC (Bifidobacterium longum [19]): 250 µg/mL (≈ 430 µM) | MIC (Bifidobacterium bifidum [20]): 250 µg/mL (≈ 430 µM) | MIC (Bifidobacterium longum [21]): 250 µg/mL (≈ 430 µM) | MIC (Bifidobacterium bifidum [22]): 500 µg/mL (≈ 860 µM) | MIC (Bifidobacterium breve [23]): 250 µg/mL (≈ 430 µM) | MIC (Bifidobacterium breve [24]): 500 µg/mL (≈ 860 µM) | MIC [25]: 250 µg/mL (≈ 430 µM) | MIC [26]: 500 µg/mL (≈ 860 µM) | MIC [27]: 250 µg/mL (≈ 430 µM) | MIC (Bifidobacterium longum [28]): 62.5 µg/mL (≈ 107 µM) | MIC [29]: 250 µg/mL (≈ 430 µM) | MIC [30]: 250 µg/mL (≈ 430 µM) | MIC (Bifidobacterium longum [31]): 62.5 µg/mL (≈ 107 µM) | MIC (Bifidobacterium breve [32]): 250 µg/mL (≈ 430 µM) | MIC (Bifidobacterium longum [33]): 62.5 µg/mL (≈ 107 µM) | MIC (Bifidobacterium animalis [34]): 250 µg/mL (≈ 430 µM) | MIC (Bifidobacterium longum [35]): 125 µg/mL (≈ 215 µM) | MIC (Bifidobacterium longum [36]): 250 µg/mL (≈ 430 µM) | MIC (Bifidobacterium longum [37]): 125 µg/mL (≈ 215 µM) | MIC (Bifidobacterium bifidum [38]): 1.9 µg/mL (≈ 3.27 µM) | MIC (Bifidobacterium longum [39]): 62.5 µg/mL (≈ 107 µM) | MIC [40]: 250 µg/mL (≈ 430 µM) | MIC [41]: 250 µg/mL (≈ 430 µM) | MIC [42]: 250 µg/mL (≈ 430 µM) | MIC (Bifidobacterium animalis [43]): 125 µg/mL (≈ 215 µM) | MIC (Bifidobacterium longum [44]): 31.2 µg/mL (≈ 53.6 µM) | MIC (Bifidobacterium longum [45]): 250 µg/mL (≈ 430 µM) | MIC [46]: 250 µg/mL (≈ 430 µM) | MIC (Bifidobacterium animalis [47]): 125 µg/mL (≈ 215 µM)
Structure (SMILES): CN[C@@H]1[C@H](O[C@H]2[C@H](O[C@H]3[C@H](O)[C@@H](O)[C@H](N=C(N)N)[C@@H](O)[C@@H]3N=C(N)N)O[C@@H](C)[C@]2(O)C=O)O[C@@H](CO)[C@H](O)[C@H]1O [STREPTOMYCIN]
